Measured values pooled from the literature.
Protocols differ between the studies behind these lines.
Target: Wee1-like protein kinase (WEE1, Homo sapiens, UniProt P30291)

Cc1ccc(Nc2nccc(N(C)c3ccc4c(C)n(C)nc4c3)n2)cc1S(N)(=O)=O  remaining activity (enzyme activity; inhibitor; 0.5 µM): 95.3%
Nc1ncnc2occ(-c3ccc(NC(=O)Nc4cc(C(F)(F)F)ccc4F)cc3)c12  remaining signal (cell-free assay; inhibitor; 20 µM): 17%
Cc1ccc(NC(=O)c2ccc(CN3CCN(C)CC3)cc2)cc1Nc1nc(-c2cccnc2)cs1  remaining signal (cell-free assay; 0.5 µM): 97%
CCOCCn1cc(C(=O)Nc2ccc(-n3nc(-c4cccnc4)cc3C(F)(F)F)cn2)ccc1=O  remaining binding (cell-free assay; competition with immobilised ligand; 1 µM): 100%
O=C(Nc1cnn(-c2csc(C(=O)NC3COC3)c2)c1)Nc1c(F)cccc1Cl  remaining activity (enzyme activity; inhibitor; 5 µM): 85.2%
N#CCCc1ccc2c(c1)-c1[nH]c3ccc([N+](=O)[O-])cc3c1CC(=O)N2  remaining signal (cell-free assay; 0.5 µM): 100%
C[C@H](NC(=O)c1cnc2n1[C@](C)(Cc1ccc(C#N)cc1)C(=O)N2c1cc(Cl)c(F)c(Cl)c1)C(=O)NC1(c2ccccn2)CC1  remaining binding (cell-free assay; competition with immobilised ligand; 1 µM): 100%
CC(C)(C)c1nc(-c2cccc(NS(=O)(=O)c3c(F)cccc3F)c2F)c(-c2ccnc(N)n2)s1  remaining activity (enzyme activity; inhibitor; radiometric; 1 µM): 91%
Cc1ccc(C(=O)Nc2ccc(CN3CCN(C)CC3)c(C(F)(F)F)c2)cc1C#Cc1cnc2cccnn12  remaining activity (enzyme activity; inhibitor; 23.5 nM): 100%
COc1cc2c(Nc3ccc(Br)cc3F)ncnc2cc1OCC1CCN(C)CC1  remaining signal (cell-free assay; 0.5 µM): 95.1%
CC1=C(C#N)[C@@H](c2ccc3[nH]nc(C)c3c2)C(C#N)=C(c2ccc(Cl)cc2)N1  remaining binding (cell-free assay; competition with immobilised ligand; 1 µM): 100%
Cc1ccc(C(=O)NCc2ccsc2)cc1C#Cc1cn(C(C)C)c2ncnc(N)c12  activity vs control (enzyme activity; inhibitor; 1 µM): 103%
N#Cc1ccc(Nc2ccc3[nH]c(=O)[nH]c3c2)c(Cl)c1  remaining binding (cell-free assay; competition with immobilised ligand; 1 µM): 87%
Cc1cnc(NC2CCOCC2)nc1-n1cnc(C(=O)NC(CN)c2cc(F)cc(Cl)c2)c1 (stereo not shown)  remaining activity (enzyme activity; inhibitor; radiometric; 1 µM): 101%
O=c1nc(-c2ccccn2)sc2ccccc12  remaining binding (binding; competition with immobilised ligand; 1 µM): 100%
CN(c1nccc(-c2cnn3ncccc23)n1)C1CC1  remaining binding (binding; 1 µM): 100%
